# Shown is part of a subset that was picked to be rich in hits.
# H69AR growth 86K – proliferation blockers of H69AR lung cancer cells, primary screen, cell-based, human, 86K library. 6% of 85,000 active. viability, % at 10 µM. AID 598, 2007. H69AR lung tumor viability, ATP luminescence, 72 h; active compounds read low;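 active = viability at or below 40%; inactive = viability above 40%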;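 also: multidrug resistant small cell line overexpressing MRP-1 efflux transporter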
# bCat KO growth – primary screen for growth suppressors in beta-catenin knockout HCT116 cells (colon tumor, human). viability, % at 10 µM. 1.5% of 140,000 active. HCT116 beta-catenin knockout viability, CellTiter-Glo, 60 h; active compounds read low;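 active = viability at or under a set limit, the compound median less 4 SD, cut at about 6% in these data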
# HCT116 PTEN-null – growth suppression of PTEN-null HCT116, primary screen, cell-based, CellTiter-Glo | HCT116 PTEN-null viability, 60 h; active compounds read low | viability, % at 10 µM | 1.2% of 140,000 active | AID 827, 2007;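 active = viability at or below a set limit, 4 SD under the median of all tested compounds, cut at about 3.7% in these data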;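 also: PTEN knockout HCT116 line with beta catenin targeted HCT116 as companion control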
# Lung fibro prol – antiproliferative effect on LL 47 fibroblasts – human, LL 47 cells, CellTiter-Glo luminescence, primary screen; LL 47 human lung fibroblast viability, ATP luminescence; active compounds read low; viability, % at 10 µM; 1.1% of 85,000 active; AID 719, 2007;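 active = viability at or below 50% in the single dose screen; inactive = viability above 50%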;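 also: compound exposure lasted 72 h before the ATP readout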
#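 Material: Human LL 47 lung fibroblast cells | Input: 1,150 cells/well | Buffer or medium: IMEM plus 15% FBS | Compound dosing: 0.1% DMSO in all compound wells | Times: Overnight cell rest, 72 h compound treatment at 37 °C | Signal: CellTiter-Glo luminescence measuring cellular ATP | Measure: % viability versus median cells-only luminescence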
# HUVEC prolif 384 – inhibitors of HUVEC proliferation, primary screen, cell-based, 384-well; 1.1% of 86,000 active; CellTiter-Glo luminescence, 72 h; active compounds read low; viability, % at 10 µM (by protocol);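 active = viability at or below 30%; inactive = viability above 30%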
# Numbers stand for hits; 0 = inactive; - = no result shown.
SMILES,H69AR growth 86K,bCat KO growth,HCT116 PTEN-null,Lung fibro prol,HUVEC prolif 384
O=C(Cc1cccs1)NCCN1CCOCC1,-,0,0,-,-
COc1cc(N=c2c([N+](=O)[O-])nn(-c3ccc4c(c3)OCCO4)n2O)cc(OC)c1,-,0.8,0.3,-,-
COc1ccc(C(=O)c2c(C(F)(F)F)oc3c2C(=O)c2ccccc2C3=O)cc1OC,1.6,1.3,1.9,2.4,4.7
CCOC(=O)c1c(C2COc3ccccc3O2)csc1NC(=O)c1ccco1 (centres undefined),31,0,0,0,0
Nn1c(SCC(=O)Nc2ccc3c(c2)OCO3)nnc1C1CCCCC1,0,0,0,0,0
CC(C)(C)NC(=O)c1ccc2nccnc2c1,0,0,0,0,0
COc1ccc(-n2nnnc2-c2ccccc2)cc1,20,0,0,0,0
CC1=NOC(=O)/C1=C\c1ccc(-c2cc(Cl)ccc2Cl)o1,2.0,3.0,2.5,6.3,8.2
O=C(NNC(=O)C(c1ccccc1)c1ccccc1)c1ccccn1,-,4.8,0,-,-
CCCCOc1ccc(-c2nnn(CC(=O)NCc3ccco3)n2)cc1,29,0,0,0,0
COc1ccc2c(c1)OC1(C)CC2C(C(=O)c2ccccc2OC)C(=O)N1 (centres undefined),32.6,0,0,0,0
COc1cc2c(cc1OC)C(c1ccc3c(c1)OCO3)C1=C(CC(C)(C)CC1=O)N2 (centres undefined),0,0,0,0,0
Cc1cc(C)cc(OCC(=O)OC/C(O)=C(\C#N)c2nc3ccccc3[nH]2)c1,-,3.9,0,-,-
Cc1cc(NC(=O)CSc2nc(-c3ccco3)cc(C(F)(F)F)n2)n(-c2ccccc2)n1,-,0,0,-,-
CC(C)(C)NS(=O)(=O)c1ccc(NC(=O)C(Sc2ccccc2)c2ccccc2)cc1 (centres undefined),-,1.6,1.6,-,-
CCN(CC)C(=O)C(=O)N/N=C/c1cccs1,-,0,0,-,-
Cc1cc(NC(=O)Cc2cn3ccsc3n2)n(-c2ccccc2)n1,0,0,0,-,0
Cc1ccc(N=C2NC(=O)CS2)cc1,0,0,0,0,0
CCc1ccc(C(=O)Cn2ncc(Cl)c(Cl)c2=O)cc1,6.1,4.8,3.0,29,6.8
N#CC(c1ccc(Cl)cc1)c1ccc2c(C(F)(F)F)cc(C(F)(F)F)nc2n1 (centres undefined),4.6,0.9,0.8,18,27
Cc1nn(-c2nc3ccccc3s2)c(N)c1Sc1ccc(F)cc1,9.7,0,0,17.8,0
CO/N=C\C(=N\Nc1ccc(OC)cc1)C(=O)c1ccccc1,27.5,0,0,0,0
CCN(CC)S(=O)(=O)c1cccc(-c2nnc(SCC#N)n2Cc2ccccc2)c1,0,0,0,0,0
COc1cc(/C=N/N=C(/N)c2nonc2N)cc(Br)c1OCc1ccccc1C,0,0,0,0,0
COc1ccc2cc(CN(C(=O)Nc3ccccc3OC)C3CCCC3)c(=O)[nH]c2c1,25,0,0,0,0
SMILES,H69AR growth 86K,bCat KO growth,HCT116 PTEN-null,Lung fibro prol,HUVEC prolif 384
Nc1nnnn1/N=C/c1cccc(OCc2ccccc2Cl)c1,0,0,0,0,16.5
O=C1OCCC1Sc1nnc(-c2ccccc2Br)n1Cc1ccccc1 (centres undefined),-,0,0,-,-
CC1(C)Cc2c(C#N)c(SCCOc3ccccc3)nc(N3CCOCC3)c2CO1,32,0,0,0,0
Cc1cc(NC(=O)CN2CCN(c3ccccc3F)CC2)nc2c1c(=O)oc1ccccc12,34.3,-,-,0,0
S=C(Nc1ccccc1)Nc1nc2ccccc2n1CCOc1ccccc1,-,1.6,1.2,-,-
Cc1ccc(-c2nc(S(=O)(=O)c3ccc(F)cc3)c(SCC(=O)NCC3CCCO3)o2)cc1 (centres undefined),0,0,0,0,0
Cc1cc2c(cc1C)CSC(c1ccccc1O)SC2,0,0,0,0,0
C=CCSc1nc2ccccc2n1C(=O)/C=C/c1ccc(OC)c(OC)c1,-,1.8,1.8,-,-
N#C/C(=C(\O)Cc1ccccc1)c1nc2ccccc2[nH]1,15,0,0,0,0
Cc1cccnc1Nc1nc(-c2ccc(O)c(O)c2)cs1,28,0,0,0,0
CNC(=O)N(C1=NCC(C)S1)c1ccc(F)cc1F (centres undefined),0,0,0,0,0
Cc1cccc(NC(=O)c2sc3nc4c(c(-c5cccs5)c3c2N)CN(C)CC4)c1,0,0,0,0,15
Cc1ccc(-c2nnc(-c3ccc(NC(=O)c4ccco4)cc3)o2)cc1,37,0,0,0,0
CCOc1ccc(C(=O)Nc2cc(C)c3c(=O)oc4ccccc4c3n2)cc1,18.9,0,0,0,26.4
CCc1nc(Nc2ccncc2)c2oc3ccccc3c2n1,0,2.0,1.7,0,0
Cc1nn2c(NCCCN3CCOCC3)c3c(nc2c1-c1ccccc1)CCC3,0,0,0,0,0
CCCCn1c(NC(=O)c2ccccc2)nc2ccccc21,14,0,0,48,0
COc1ccc(-c2coc3cc4oc(=O)cc(C)c4cc23)cc1F,-,0,0,-,-
COc1ccccc1CNc1nc(SC)ncc1CO,-,0,0,-,-
Cc1csc2nc(CNS(=O)(=O)c3ccc4c(c3)CCCC4)cn12,0,0,0,0,0
COc1ccc(C(=O)c2ccc(N(C)C)cc2)c(OC)c1,-,0,0,-,-
CCOc1ccc(S(=O)(=O)N2CCc3ccccc3C2)cc1,0,0,0,0,0
CCOC(=O)C1=C(N)n2c(s/c(=C\c3cccnc3)c2=O)=C(C(=O)OCC)C1c1cccnc1 (centres undefined),0,-,-,0,0
O=C(CSc1nc(-c2ccco2)cc(C(F)(F)F)n1)Nc1ccc2c(c1)CCC2,21.4,0,0,0,0
CCc1ccc(C(=O)CSc2n[nH]c(-c3ccncc3)n2)cc1,0,0,0,0,0
SMILES,H69AR growth 86K,bCat KO growth,HCT116 PTEN-null,Lung fibro prol,HUVEC prolif 384
Cc1cccc(CN2CCC(CNC(=O)C3CCCN(S(=O)(=O)c4cnc[nH]4)C3)CC2)c1 (centres undefined),0,0,0,0,0
c1ccc(Nc2nc(-c3ccccn3)cs2)cc1,37,0,0,0,0
O=c1c2ccccc2sn1-c1ccccc1,-,0,0,-,-
CC(C)CNC(=S)NC(=O)c1ccc(Cl)cc1Cl,-,0,0,-,-
CC(=O)Nc1sc2c(c1C(c1ccccc1)N1CCOCC1)CCCC2 (centres undefined),0,0,0,0,0
CN1CCN(C(=O)CCCOc2ccc(Cl)cc2Cl)CC1,-,0,0,-,-
Oc1ccccc1CNc1ccc(Br)cn1,0,0,0,6.4,9.3
CCN(CC)CCCNC(=S)N(Cc1ccco1)Cc1cc2cc3c(cc2[nH]c1=O)OCCO3,-,0,0,-,-
COC(=O)[C@@H](NC(=O)NCc1ccco1)C(C)C,0,0,0,0,0
OCCNc1ncnc2c1c(-c1ccccc1)c(-c1ccccc1)n2Cc1ccco1,-,0,0,-,-
